# Measured values published in ChEMBL document CHEMBL1148211, “Cytotoxic lissoclimide-type diterpenes from the molluscs Pleurobranchusalbiguttatus and Pleurobranchus forskalii” (J Nat Prod, 2004).
# Experiments:
# [1] = Cytotoxicity against human CFU-GM cells at 63 ug/disk by Valeriote soft agar disk diffusion method; type: cell-based
# How it was run: (§1)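 Corbett–Valeriote soft agar disk diffusion assay. Sample is loaded onto a disk at the stated µg/disk and placed on soft agar cultures of the cells. The read-out is the size of the zone of inhibition around the disk. Zones for the solid tumour line (Colon38) are compared with those for leukaemia cells (L1210) or normal CFU-GM cells to judge differential cytotoxicity.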
# L1210 [2] = assay: Cytotoxicity against mouse L1210 cells at 63 ug/disk by Valeriote soft agar disk diffusion method; type: functional; how it was run: as §1
# MC-38 [3] = assay: Cytotoxicity against […] cells at 63 ug/disk by Valeriote soft agar disk diffusion method; type: functional; how it was run: as §1
# [4] = Cytotoxicity against human NCI60 cells; type: functional; conditions: for TGI: read-out: pTGI (converted)
# MC-38 [5] = assay: Cytotoxicity against […] cells at 1.8 ug/mL by Valeriote soft agar disk diffusion method; type: functional
# How it was run: (§2)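 Corbett–Valeriote soft agar disk diffusion assay, with doses given per disk. Zones of inhibition around sample disks were compared between solid tumor cells (Colon38, ColonH116, LungH125) and either leukemia cells (L1210 or CEM) or normal CFU-GM cells. Zone sizes were used to score differential (solid tumor-selective) cytotoxicity.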
# CCRF-CEM [6] = assay: Cytotoxicity against human CEM cells at 1.5 ug/mL by Valeriote soft agar disk diffusion method
# [7] = Cytotoxicity against human H116 cells at 1.5 ug/mL by Valeriote soft agar disk diffusion method; type: functional; how it was run: as §2
# CCRF-CEM [8] = assay: Cytotoxicity against human CEM cells at 1.5 ug/mL by Valeriote soft agar disk diffusion method; type: functional; how it was run: as §2
# L1210 [9] = assay: Cytotoxicity against mouse L1210 cells at 1.5 ug/mL by Valeriote soft agar disk diffusion method
# [10] = Cytotoxicity against human H125 cells at 1.5 ug/mL by Valeriote soft agar disk diffusion method; type: functional; how it was run: as §2
# L1210 [11] = assay: Cytotoxicity against mouse L1210 cells at 1.5 ug/mL by Valeriote soft agar disk diffusion method; type: functional; how it was run: as §2
# [12] = Cytotoxicity against human H116 cells at 1.5 ug/mL by Valeriote soft agar disk diffusion method
# MC-38 [13] = assay: Cytotoxicity against […] cells at 1.5 ug/mL by Valeriote soft agar disk diffusion method; type: functional; how it was run: as §2
# [14] = Cytotoxicity against human H125 cells at 1.5 ug/mL by Valeriote soft agar disk diffusion method
# L1210 [15] = assay: Cytotoxicity against mouse L1210 cells at 113 ug/disk by Valeriote soft agar disk diffusion method; type: functional; how it was run: as §1
# MC-38 [16] = assay: Cytotoxicity against […] cells at 113 ug/disk by Valeriote soft agar disk diffusion method; type: functional; how it was run: as §1
# [17] = Cytotoxicity against human CFU-GM cells at 113 ug/disk by Valeriote soft agar disk diffusion method; type: cell-based; how it was run: as §1
# MC-38 [18] = assay: Cytotoxicity against […] cells at 1.5 ug/mL by Valeriote soft agar disk diffusion method
structure (smiles),measurement,setting,value
C=C1[C@@H](O)C[C@H]2C(C)(C)[C@@H](O)[C@H](Cl)C[C@]2(C)[C@H]1C[C@H](O)[C@H]1CC(=O)NC1=O,Activity,[1],100 Zone units
same,Activity,L1210 [2],500 Zone units
same,Activity,MC-38 [3],400 Zone units
C=C1[C@@H](O)C[C@H]2C(C)(C)[C@@H](Cl)[C@H](Cl)C[C@]2(C)[C@H]1C[C@H](O)[C@H]1CC(=O)NC1=O [DICHLOROLISSOCLIMIDE],GI50,[4],0.00549 µM
same,LC50,[4],20 µM
same,TGI,[4],0.123 µM
same,Activity,MC-38 [5],550 Zone units
same,Activity,CCRF-CEM [6],550 Zone units
same,Activity,[7],550 Zone units
same,Activity,CCRF-CEM [8],550 Zone units
same,Activity,L1210 [9],550 Zone units
same,Activity,[10],550 Zone units
same,Activity,L1210 [11],550 Zone units
same,Activity,[12],550 Zone units
same,Activity,MC-38 [13],550 Zone units
same,Activity,[14],550 Zone units
C=C1CC(=O)[C@H]2C(C)(C)[C@@H](Cl)[C@H](Cl)C[C@]2(C)[C@H]1C[C@H](O)[C@H]1CC(=O)NC1=O,Activity,L1210 [15],250 Zone units
same,Activity,MC-38 [16],650 Zone units
same,Activity,[17],350 Zone units
CC1=CC(=O)[C@H]2C(C)(C)[C@@H](Cl)[C@H](Cl)C[C@]2(C)[C@H]1C[C@H](O)[C@H]1CC(=O)NC1=O [HATERUMAIMIDE D],GI50,[4],0.977 µM
same,LC50,[4],44.7 µM
same,TGI,[4],12.3 µM
C=C1[C@@H](O)C[C@H]2C(C)(C)C[C@H](Cl)C[C@]2(C)[C@H]1C[C@H](O)[C@H]1CC(=O)NC1=O [CHLOROLISSOCLIMIDE],Activity,MC-38 [18],550 Zone units
same,GI50,[4],0.00575 µM
same,LC50,[4],16.6 µM
same,TGI,[4],0.129 µM
same,Activity,CCRF-CEM [6],550 Zone units
same,Activity,[7],550 Zone units
same,Activity,CCRF-CEM [8],550 Zone units
same,Activity,L1210 [9],550 Zone units
same,Activity,[10],550 Zone units
same,Activity,L1210 [11],550 Zone units
same,Activity,[12],550 Zone units
same,Activity,MC-38 [13],550 Zone units
same,Activity,[14],550 Zone units
